Assay results reported in publication PMC11229370 (Nucleic Acids Research, 2024).

How the values were obtained:
BtProRS1 [1] = target: T1, BtProRS1 (Bacillus thuringiensis, UniProt Q6HEZ6); test: Aminoacylation after pretreatment of the enzyme with H2O2, DTT, urea or GnHCl; assay type: biochemical
T1 sequence (Q6HEZ6 1-566): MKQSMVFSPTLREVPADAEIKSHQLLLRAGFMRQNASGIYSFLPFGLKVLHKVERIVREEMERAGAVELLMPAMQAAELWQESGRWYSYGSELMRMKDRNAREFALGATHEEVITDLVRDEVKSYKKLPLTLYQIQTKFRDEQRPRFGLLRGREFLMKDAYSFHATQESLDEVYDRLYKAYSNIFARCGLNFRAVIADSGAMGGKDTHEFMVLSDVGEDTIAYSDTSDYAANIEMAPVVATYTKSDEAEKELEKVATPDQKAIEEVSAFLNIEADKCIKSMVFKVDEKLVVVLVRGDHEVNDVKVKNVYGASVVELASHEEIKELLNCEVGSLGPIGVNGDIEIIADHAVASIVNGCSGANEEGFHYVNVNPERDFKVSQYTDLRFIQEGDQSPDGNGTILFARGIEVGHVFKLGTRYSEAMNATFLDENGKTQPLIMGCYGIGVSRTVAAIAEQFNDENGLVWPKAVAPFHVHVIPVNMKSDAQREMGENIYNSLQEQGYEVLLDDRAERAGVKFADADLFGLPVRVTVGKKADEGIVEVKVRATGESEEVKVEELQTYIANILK
In short: (§1)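 Purified His6-tagged enzymes were expressed in E. coli BL21-CodonPlus(DE3) and purified by Ni-NTA. Enzymes at 1000 nM were pretreated 10 min at 20°C with H2O2 (0–32 mM), DTT (0–80 mM), urea (0–3200 mM) or GnHCl (0–3200 mM). They were then diluted to 100 nM final in buffer with 4 mM ATP, 10 μM transcribed tRNA^Pro and 21.13 μM [3H]-proline, run 10 min at 30°C, with TCA filter counting; three independent experiments.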

BtProRS2 [2] = target: T2, BtProRS2 (Bacillus thuringiensis, UniProt Q6HNZ7); test: as above; assay type: biochemical
T2 sequence (Q6HNZ7 1-476): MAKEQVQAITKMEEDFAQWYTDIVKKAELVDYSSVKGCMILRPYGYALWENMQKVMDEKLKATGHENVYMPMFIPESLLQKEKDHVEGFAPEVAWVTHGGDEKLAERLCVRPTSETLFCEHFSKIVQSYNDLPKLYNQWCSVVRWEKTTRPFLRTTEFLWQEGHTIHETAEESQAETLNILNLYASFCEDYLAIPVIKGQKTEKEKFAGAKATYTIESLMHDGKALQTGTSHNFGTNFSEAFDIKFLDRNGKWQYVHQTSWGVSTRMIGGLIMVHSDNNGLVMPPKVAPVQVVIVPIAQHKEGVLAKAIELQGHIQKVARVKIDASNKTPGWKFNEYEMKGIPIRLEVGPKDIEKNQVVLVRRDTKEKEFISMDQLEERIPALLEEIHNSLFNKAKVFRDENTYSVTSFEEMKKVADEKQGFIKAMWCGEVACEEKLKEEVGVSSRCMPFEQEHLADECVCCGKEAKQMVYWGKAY
In short: as §1

BtProRS1 [3] = target: T1, BtProRS1; test: HF inhibition assay; assay type: biochemical
In short: (§2)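 Purified His6-tagged enzyme (100 nM final) was mixed with test compound (0.1 nM–10 μM) in 50 μl aminoacylation buffer. Incubation was 10 min at 30°C, with TCA-filter scintillation counting. Relative activity is rate with inhibitor over rate without, and curves were fitted per enzyme.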

BtProRS2 [4] = target: T2, BtProRS2; test: HF inhibition assay; assay type: biochemical
In short: as §2

[5] = test system: total cellular extracts of B. thuringiensis; test: HF inhibition assay with total cellular extracts; assay type: biochemical, Bacillus thuringiensis; settings: 3 μg of total cellular extracts in 50-μl aminoacylation buffer, 30°C, 10 min
In short: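 B. thuringiensis ATCC 13367 was grown 24 h at 30°C in LB with shaking, PBS-washed, glass-bead lysed on ice in HEPES pH 7.2 buffer with protease inhibitors, and cleared. Extract (3 μg) was incubated with test compound (0.1 nM–10 μM) 10 min at 30°C; [3H]-proline charging of tRNA^Pro was filter-counted. Relative activity curves were fitted using the individual-enzyme curves to give the ProRS1 activity proportion.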

P. falciparum ProRS = settings: cited from earlier work
T. gondii ProRS = settings: cited from earlier work
[6] = test system: P-type ProRS (such as Pseudomonas aeruginosa ProRS); settings: cited from earlier work

| Compound | IC50 (BtProRS1 [1]) | IC50 (BtProRS2 [2]) | IC50 (BtProRS1 [3]) | IC50 (BtProRS2 [4]) | IC50 for BtProRS2 lower than that for BtProRS1 (BtProRS2 [4]; ratio of IC50 BtProRS1 to BtProRS2) | IC50 [5] | IC50 (P. falciparum ProRS) | IC50 (T. gondii ProRS) | less effective against a P-type ProRS than against E-type ProRS [6] |
| --- | --- | --- | --- | --- | --- | --- | --- | --- | --- |
| O[C@@H](CS)[C@@H](O)CS (racemic) [DTT, Dithiothreitol] | 27000 µM | > 80000 µM |  |  |  |  |  |  |  |
| O=C(CC1NCCCC1O)Cn1cnc2cc(Br)c(Cl)cc2c1=O (stereo not drawn) [HF, halofuginone] |  |  | 0.68 µM | 0.17 µM | 4 fold | ~0.4 µM | 0.009 µM | 0.00541 µM | ~100 fold |
